The structures appear in SMILES notation. Activity calls are given as the source filed them. The rule behind the calls is not given here.

For assay [1], the target named is T1, Protein Wnt-2 (Homo sapiens) (UniProt P09544).
T1 sequence (whole entry): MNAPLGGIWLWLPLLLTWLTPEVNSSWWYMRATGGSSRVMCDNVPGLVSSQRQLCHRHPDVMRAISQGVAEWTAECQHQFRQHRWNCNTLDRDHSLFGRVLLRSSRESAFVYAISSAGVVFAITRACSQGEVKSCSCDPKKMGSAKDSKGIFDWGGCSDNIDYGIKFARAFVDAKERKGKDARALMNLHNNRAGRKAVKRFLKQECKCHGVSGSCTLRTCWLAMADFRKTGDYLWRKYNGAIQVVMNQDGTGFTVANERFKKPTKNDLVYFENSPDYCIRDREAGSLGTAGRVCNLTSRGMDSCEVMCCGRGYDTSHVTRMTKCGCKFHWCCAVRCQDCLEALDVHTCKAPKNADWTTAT
Put plainly: Inhibition of Wnt2 signaling pathway in human A549 cells assessed as inhibition of beta-casein-mediated Tcf/Lef transcriptional activity after 24 hrs by dual luciferase reporter gene assay relative to control. The class given is cell-based. Also noted: concentration or dose not given beside the values. As to conditions: concentration not given here. The method, boiled down:
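A549/Wnt2 cells (4 × 10⁴) transiently co-transfected with 1 lg pSuperTopflash (eight Tcf sites upstream of firefly luciferase) or pSuperFopflash (mutated Tcf sites, negative control) plus 15 ng pRL-TK. Compounds applied at the proliferation IC₅₀, 37 °C, 24 h. Lysed; firefly and Renilla read by dual-luciferase. Firefly/Renilla ratio, triplicates, mean ± SEM, relative to untreated cells.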
A general note: Reporter assays use an easily measured gene product as a stand-in for the process of interest.

A short description of assay [2]: Inhibition of […] signaling in human A549 cells assessed as inhibition of cell proliferation at 15% of IC50 concentration after 24 to 48 hrs by MTT assay. The class given is cell-based.
Assay [3] has as its system A549. As to the kind of experiment: Reduction of beta-casein expression level in human A549 cells expressing Wnt2 by Western blotting. The class given is functional, cell-based.
Assay [4] concerns A549. As to the kind of experiment: Reduction of beta-casein expression level in cytosolic fraction of human A549 cells expressing Wnt2 by Western blotting. The class given is functional, cell-based. On the technique in general: A western blot detects proteins with antibodies after separation by electrophoresis.
Assay [5] relates to A549. Put plainly: Reduction of beta-casein expression level in nuclear fraction of human A549 cells expressing Wnt2 by Western blotting. The class given is functional, cell-based.
Assay [6] can be described thus: Inhibition of […] signaling in human H460 cells assessed as inhibition of cell proliferation after 24 hrs by MTT assay. The format is cell-based. In general terms: Formazan colour is commonly taken as a measure of viable cells.
The nature of assay [7]: Inhibition of […] signaling in human A549 cells assessed as inhibition of cell proliferation after 24 hrs by MTT assay. As to conditions: A549, 24 h.
A short description of assay [8]: Inhibition of […] signaling in human A549 cells assessed as inhibition of cell proliferation at 30% of IC50 concentration after 24 to 48 hrs by MTT assay. The format is cell-based.
Assay [9] concerns the target T1, Protein Wnt-2 (Homo sapiens). Put plainly: Inhibition of Wnt2 signaling pathway in human H460 cells assessed as inhibition of beta-casein-mediated Tcf/Lef transcriptional activity IC50 concentration after 24 hrs by dual luciferase reporter gene assay relative to control. The class given is cell-based. In short, it runs like this:
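H460/Wnt2 cells transiently co-transfected with SuperTopflash and pRL-TK Renilla control. Compounds given at the A549 proliferation IC₅₀, 37 °C, 24 h. Dual firefly/Renilla luciferase read-out as normalized ratio, triplicates, mean ± SEM, versus untreated cells.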

Assay [10] is described as follows: Inhibition of […] signaling in human A549 cells assessed as inhibition of cell proliferation after 24 to 48 hrs by MTT assay. The format is cell-based. In short, it runs like this: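 MTS proliferation assay in A549/Wnt2 cells. Cells seeded at 5 × 10³ per well and left about 24 h to attach. Compounds added at various concentrations; growth read at 24 and 48 h after treatment. MTS reagent for 30 min at 37 °C in CO₂, then absorbance at 490 nm.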

The term inhibition denotes the drop in the measured response relative to a control, in per cent. One may read the IC50 as the concentration that inhibits the measured activity by half. Turning to `CN(C)CCOc1nc2ccccc2nc1C#Cc1ccccc1`, the inhibition in assay [1] came to 30%. Besides, the inhibition entry in assay [2] and in [6] was “Active” each time. For the same compound, the result in the assay on A549 [3], in the assay with A549 [4] and with A549 [5] was Active. Besides, the IC50 in [7] came out at 758 nM.

In the case of `COc1c(C[C@@H](C)OC(=O)Oc2ccc(O)cc2)c2c3c(C[C@@H](C)OC(=O)c4ccccc4)c(OC)c(=O)c4c(O)cc(OC)c(c5c(OC)cc(O)c(c1=O)c52)c43` [CALPHOSTIN C], in assay [7], the IC50 was found to be 3200 nM.

Turning to `CCN(CC)CCOc1nc2cc(NC(=O)N(C)Cc3ccc(F)cc3)ccc2nc1C#Cc1ccc(N(C)C)cc1`, the inhibition in assay [1] was > 80%. In addition, the inhibition entry in assay [2] and in assay [6] was “Active” each time. The outcome with A549 [3], in the assay with A549 [4] and in the assay with A549 [5] was Active. Further, in [7], the IC50 worked out at 7900 nM.

As for `COc1ccc(C#Cc2nc3cc(F)ccc3nc2OCCOCCN(C)C)cc1`, the inhibition in [1] and in assay [9] was > 80% in each case. The inhibition entry in [2], in [8] and in assay [6] was “Active” each time. Further, the result with A549 [3], in the assay on A549 [4] and in the assay on A549 [5] was Active. Besides, in [7], the IC50 worked out at 2340 nM.

In the case of `Cc1ccc(C#Cc2nc3ccc(NC(=O)N4CCN(c5ccccn5)CC4)cc3nc2OCCN2CCCC2)cc1`, the inhibition in assay [1] is 30%; in assay [10], “Dose-dependent effect”. Also, the inhibition entry in [2] and in assay [6] was “Active” in each case. For the same compound, the result in the assay with A549 [3], with A549 [4] and in the assay on A549 [5] was Active. The IC50 in [7] was 4760 nM.

As for `Cc1ccc(C#Cc2nc3ccccc3nc2OCCN2CCCC2)cc1`, the inhibition entry in assay [2] and in assay [6] was “Active” throughout. Moreover, the result in the assay with A549 [3], in the assay with A549 [4] and in the assay on A549 [5] was Active. In addition, the IC50 in assay [7] was 1320 nM.

`COc1cccc2nc(OCCN3CCCC3)c(C#Cc3ccccc3)nc12`: the inhibition entry in assay [2] and in assay [6] was “Active” throughout. Moreover, the inhibition result in assay [10] was “Dose-dependent effect”. Also, the outcome with A549 [3], with A549 [4] and in the assay on A549 [5] was Active. In assay [7], the IC50 came out at 1890 nM.

On to `Cc1ccc2nc(OCCC3CCCN3C)c(C#Cc3ccccc3)nc2c1` (stereo not given), for which the values for the inhibition in [1] and in [10] were 30% and “Dose-dependent effect”, respectively. The inhibition entry in assay [2] and in [6] was “Active” in each case. The outcome in the assay with A549 [3], in the assay with A549 [4] and with A549 [5] was Active. The IC50 in assay [7] was 905 nM.

For the compound `Cc1cccc(C#Cc2nc3ccccc3nc2OCCCN2CCCCC2)c1`, the inhibition in assay [1] came to 30%. Moreover, the inhibition entry in assay [2] and in assay [6] was “Active” each time. For the same compound, the outcome in the assay with A549 [3], in the assay with A549 [4] and in the assay with A549 [5] was Active. The IC50 in [7] worked out at 1610 nM.

On to `COc1cccc(C#Cc2nc3ccc(NC(=O)c4ccc(F)cc4)cc3nc2OC2CCN(C)CC2)c1`, for which the inhibition entry in assay [2] and in assay [6] was “Active” each time. Further, the result in the assay on A549 [3], in the assay with A549 [4] and in the assay with A549 [5] was Active. The IC50 in assay [7] came out at 3540 nM.

As to `CN1CCC[C@H]1COc1nc2ccc(N)cc2nc1C#Cc1ccccc1`, the inhibition in assay [1] and in assay [9] was > 80% throughout. In addition, the inhibition entry in assay [2] and in assay [6] was “Active” in each case. In addition, the result in the assay with A549 [3], in the assay with A549 [4] and in the assay with A549 [5] was Active. Besides, the IC50 in assay [7] stood at 3800 nM.

Take `CCN(CC)CCOc1nc2cc(NC(=O)c3ccc(C)cc3)ccc2nc1C#Cc1ccc(OC)cc1C`: the inhibition entry in [2] and in [6] was “Active” each time. Further, the outcome in the assay on A549 [3], in the assay with A549 [4] and in the assay on A549 [5] was Active. Moreover, in assay [7], the IC50 was found to be 1780 nM.

In the case of `COc1nc2ccc(NC(=O)Nc3ccc(C(C)(C)C)cc3)cc2nc1NCCN1CCCCC1`, the inhibition in assay [1] turned out to be 30%. Besides, the inhibition entry in assay [2], in assay [8] and in assay [6] was “Active” in each case. Moreover, the result in the assay on A549 [3], in the assay on A549 [4] and in the assay with A549 [5] was Active. The half-inhibitory concentration (IC50) in assay [7] was 5010 nM.

On to `CN(C)c1ccc(C#Cc2nc3cc(F)ccc3nc2OCCCN2CCCCC2)cc1`, for which, in [1], the inhibition came to 30%. Moreover, the inhibition result in assay [2] and in [6] was “Active” throughout. For the same compound, the outcome in the assay with A549 [3], in the assay on A549 [4] and with A549 [5] was Active. The IC50 in assay [7] turned out to be 3770 nM.

The values above are taken from ChEMBL document CHEMBL1255524, “Identification of 2,3,6-trisubstituted quinoxaline derivatives as a Wnt2/β-catenin pathway inhibitor in non-small-cell lung cancer cell lines” (Bioorg Med Chem Lett, 2010).
